The test system of assay [1] is Mycobacterium tuberculosis. Kind of assay: Antimycobacterial activity against Mycobacterium tuberculosis H37Rv by twofold dilution method. It counts as functional. The method, boiled down:
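Single colony inoculated into complete Middlebrook 7H9 and grown at 37 °C to exponential phase (~10⁸ CFU/mL, OD600 0.8–1.0). Diluted to ~10⁷ CFU/mL, then streaked onto plates with two-fold serial compound dilutions. MIC was the lowest concentration inhibiting growth. Three independent repeats.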

The target of assay [2] is T1, Enoyl-[acyl-carrier-protein] reductase [NADH] (Mycobacterium tuberculosis) (UniProt P9WGR1).
T1 sequence (whole entry): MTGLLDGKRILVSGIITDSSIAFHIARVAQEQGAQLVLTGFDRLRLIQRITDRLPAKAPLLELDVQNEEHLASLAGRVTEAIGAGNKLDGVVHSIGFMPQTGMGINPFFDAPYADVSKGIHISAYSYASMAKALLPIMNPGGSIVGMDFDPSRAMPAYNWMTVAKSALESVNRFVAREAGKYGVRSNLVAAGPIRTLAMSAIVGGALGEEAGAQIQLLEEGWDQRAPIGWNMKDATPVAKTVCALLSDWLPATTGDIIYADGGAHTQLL
Kind of assay: Inhibition of Mycobacterium tuberculosis InhA expressed in Escherichia coli BL21 using trans-2-dodecenoyl-Coenzyme A as substrate at 50 uM by spectrophotometry. An outline of the steps: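 Recombinant M. tuberculosis InhA was expressed in E. coli with 1 mM IPTG overnight at 20 °C. It was purified on Ni-NTA and desalted into 30 mM PIPES pH 6.8, 150 mM NaCl. Reactions ran in buffer at pH 6.8 with 150 mM NaCl. Controls were run identically without inhibitor.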

Structures are written as SMILES. Converted amounts (≈) assume the structure as drawn.

What is called MIC is the smallest concentration in the dilution series that meets the test's criterion for growth inhibition. High values mean a less susceptible organism, low ones a more susceptible organism. Consider `c1ccc(Cc2cn(Cc3ccccc3)nn2)cc1`, for which it took 201 µM (≈ 50 µg/mL) to inhibit growth in assay [1] (MIC). In assay [1], `c1ccc(Cn2cc(-c3ccccc3)nn2)cc1` returned an MIC of over 425 µM.

A word on the inhibition: it is the drop in the measured response relative to a control, in per cent. A high value points to a response far below the control. Turning to `O=C(Cc1ccccc1)c1cn(CC2CCCCC2)nn1`, the inhibition in assay [2] worked out at 12%. In assay [1], this molecule returned an MIC of 88.2 µM (≈ 25 µg/mL). Molecule `COc1cccc(Cn2cc(C(=O)Cc3ccc(Cl)cc3Cl)nn2)c1` yielded an MIC in assay [1] of 13.3 µM (≈ 5 µg/mL). Same read-out and setting: for `O=C(Cc1ccccc1)c1cn(Cc2ccc([N+](=O)[O-])cc2)nn1` the value was 310 µM (≈ 100 µg/mL). Turning to `CCCCCCCCn1cc(CCc2ccccc2)nn1`, the inhibition in assay [2] amounted to 46%. In assay [1], 35 µM (≈ 9.99 µg/mL) was the least that counted as inhibitory (MIC). Regarding `CCCCCCCCn1cc(C(O)Cc2ccccc2)nn1` (racemic), the MIC in assay [1] came out at 33.2 µM (≈ 10 µg/mL).

As for `c1ccc(CCc2cn(CC3CCCCC3)nn2)cc1`, the MIC in assay [1] came to 186 µM (≈ 50 µg/mL). This MIC is about 5.6-fold higher than that of the molecule before.

In the case of `CCCCCCCCn1cc(C(=O)Cc2ccc(Cl)cc2Cl)nn1`, 27.2 µM (≈ 10 µg/mL) was the least that counted as inhibitory in assay [1] (MIC). In assay [2], `O=C(Cc1ccccc1)c1cn(Cc2ccccc2)nn1` showed an inhibition of 13%. This molecule also came in with an MIC in assay [1] of 361 µM (≈ 100 µg/mL). In assay [1], `Oc1cc(Cl)ccc1Oc1ccc(Cl)cc1Cl` [TRICLOSAN] displayed an MIC of 34.5 µM (≈ 9.99 µg/mL). On the same count and under the same terms, for `COc1cc(Cn2cc(C(=O)Cc3ccccc3)nn2)cc(OC)c1` the value was over 296 µM. On to `CCCCCCCCn1cc(C(=O)Cc2ccccc2)nn1`, for which, in assay [2], the inhibition was determined as 25%. The same molecule showed an MIC in assay [1] of 83.5 µM (≈ 25 µg/mL). The matching figures for `Cc1cc(C)cc(Cn2cc(C(=O)Cc3ccccc3)nn2)c1`: 10% and over 327 µM. On to `COc1cc(Cn2cc(C(=O)Cc3ccc(Cl)cc3Cl)nn2)cc(OC)c1`, for which, in assay [1], it took 246 µM (≈ 100 µg/mL) to inhibit growth (MIC). Molecule `Cc1cc(C)cc(Cn2cc(CCc3ccccc3)nn2)c1` had an inhibition in assay [2] of 11%. For the same molecule, inhibition of growth in assay [1] (MIC) required 34.3 µM (≈ 9.99 µg/mL).

`COc1cccc(Cn2cc(C(=O)Cc3ccccc3)nn2)c1` gave an inhibition in assay [2] of 10%. This molecule also came in with an MIC in assay [1] of 81.3 µM (≈ 25 µg/mL). The matching figures for `CCCCCCCCCCCCn1cc(CCc2ccccc2)nn1`: 40% and at most 5.9 µM. In the case of `O=C(Cc1ccc(Cl)cc1Cl)c1cn(Cc2ccc([N+](=O)[O-])cc2)nn1`, the MIC in assay [1] amounted to 256 µM (≈ 100 µg/mL). On the same count and under the same terms, next, `O=C(Cc1ccc(Cl)cc1Cl)c1cn(Cc2ccccc2)nn1`: 289 µM (≈ 100 µg/mL); `Cc1cc(C)cc(Cn2cc(C(=O)Cc3ccc(Cl)cc3Cl)nn2)c1`: 267 µM (≈ 100 µg/mL). The molecule `CCCCCCCCCn1cc(CCc2ccccc2)nn1` had an inhibition in assay [2] of 58%. The molecule also displayed an MIC in assay [1] of 16.7 µM (≈ 5 µg/mL). Taken in the same sequence, the figures for `c1ccc(CCc2cn(Cc3ccccc3)nn2)cc1` were 15% and 94.9 µM (≈ 25 µg/mL). On to `CCCCCCCCn1cc(C(O)Cc2ccc(Cl)cc2Cl)nn1` (racemic), for which the MIC in assay [1] worked out at 67.5 µM (≈ 25 µg/mL).

These data come from ChEMBL document CHEMBL1833930, “Synthesis and biological activities of triazole derivatives as inhibitors of InhA and antituberculosis agents” (2011).
